The values that follow come from ChEMBL document CHEMBL1122498, “Improved delivery through biological membranes. 11. A redox chemical drug-delivery system and its use for brain-specific delivery of phenylethylamine” (1983).

What all share (assay type): functional
The species entered for test [1] is Rattus norvegicus. Kind of test: Half life during the site specific conversion to the quaternary derivative 5a in rat liver homogenate was determined. A digest of the protocol:
(§1)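 Sprague-Dawley rat liver (5.0 g) homogenized in 50 mL phosphate buffer pH 7.4, centrifuged, heated 50 °C for 5 min, recentrifuged, and diluted to 250 mL (2%). Dihydro derivative (0.2 mL of 6.25 × 10⁻⁴ M in methanol) diluted to 10 mL with homogenate. UV scans at 37 °C from 400 to 250 nm every 5 min for 1 h against a homogenate/methanol reference. First-order k and t1/2 derived.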

Test [2] is filed under the species Rattus norvegicus. Kind of test: Half life during the site specific conversion to the quaternary derivative 5a in rat brain homogenate was determined. A digest of the protocol: (§2)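 Rat brain (2.0 g) homogenized in 10 mL phosphate buffer pH 7.4, centrifuged, heated 50 °C for 5 min, recentrifuged, and diluted to 100 mL (2%). To 10 mL was added 0.2 mL of 6.25 × 10⁻⁴ M methanolic dihydro derivative. First-order k and t1/2 derived.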

The species entered for test [3] is Homo sapiens. Put plainly: Half life during the site specific conversion to the quaternary derivative 5a in fresh human plasma was determined. Put shortly: (§3)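 Dihydro derivative in methanol (0.2 mL of 6.25 × 10⁻⁴ M) diluted to 10 mL with 20% fresh human plasma in phosphate buffer pH 7.4. Held at 37 °C with UV scans 400–250 nm every 10 min for 2 h against a plasma/methanol reference. Oxidation to the pyridinium salt followed by loss at ~350 nm and gain at 262 nm. First-order k and t1/2 derived.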

The species entered for test [4] is Rattus norvegicus. Put plainly: In vitro facile oxidative conversion to the corresponding quaternary derivative 5a in rat brain homogenate. Put shortly:
as §2

The species entered for test [5] is Rattus norvegicus. Kind of test: In vitro facile oxidative conversion to the corresponding quaternary derivative 5a in rat liver homogenate. A digest of the protocol: as §1
The species named for test [6] is Homo sapiens. Kind of test: Half life during the site specific conversion to the quaternary derivative 5a in heparinized human whole blood was determined.
For test [7], the species on record is Homo sapiens. Kind of test: In vitro facile oxidative conversion to the corresponding quaternary derivative 5a in fresh human plasma. A digest of the protocol:
as §3

The species entered for test [8] is Homo sapiens. Kind of test: In vitro facile oxidative conversion to the corresponding quaternary derivative 5a in heparinized human whole blood.

For the molecule `CN1C=CCC(C(=O)NCCc2ccccc2)=C1`, the T1/2 in test [1] was found to be 14.4 min; in test [2], 28.2 min; in test [3] it was 64.2 min; in test [6], 13.7 min. The Activity was 4.12 10e-4 K s-1 in test [4], 8.13 10e-4 K s-1 in test [5], 1.8 10e-4 K s-1 in test [7] and 8.4 10e-4 K s-1 in test [8].

`O=C(NCCc1ccccc1)C1=CN(Cc2ccccc2)C=CC1`: the T1/2 was found to be 15.3 min in test [1], 55 min in test [2], 156 min in test [3] and 24.4 min in test [6]. The Activity in test [4] was 2.1 10e-4 K s-1; in test [5], 7.5 10e-4 K s-1; in test [7] it was 0.74 10e-4 K s-1; in test [8], 4.74 10e-4 K s-1.

`CN1C=C(C(=O)NCCc2ccccc2)CC(C(=O)NCCc2ccccc2)=C1`: the T1/2 in test [2] came out at 1370 min; in test [6] it was 234 min. In addition, the results for the Activity in test [4] and in test [8] were 0.084 10e-4 K s-1 and 0.494 10e-4 K s-1, respectively.

As for `CCOC(=O)C1=CN(C)C=C(C(=O)NCCc2ccccc2)C1`, the T1/2 in test [2] turned out to be 666 min; in test [6] it was 70.2 min. Also, the Activity in test [4] is 0.174 10e-4 K s-1; in test [8], 1.13 10e-4 K s-1.
